Series [1] concerns the target T1, Activated CDC42 kinase 1 (Homo sapiens, UniProt Q07912). In words: Inhibition of ACK1 (unknown origin) by radiometric biochemical kinase assay.
Target sequence in this assay (Q07912 whole entry): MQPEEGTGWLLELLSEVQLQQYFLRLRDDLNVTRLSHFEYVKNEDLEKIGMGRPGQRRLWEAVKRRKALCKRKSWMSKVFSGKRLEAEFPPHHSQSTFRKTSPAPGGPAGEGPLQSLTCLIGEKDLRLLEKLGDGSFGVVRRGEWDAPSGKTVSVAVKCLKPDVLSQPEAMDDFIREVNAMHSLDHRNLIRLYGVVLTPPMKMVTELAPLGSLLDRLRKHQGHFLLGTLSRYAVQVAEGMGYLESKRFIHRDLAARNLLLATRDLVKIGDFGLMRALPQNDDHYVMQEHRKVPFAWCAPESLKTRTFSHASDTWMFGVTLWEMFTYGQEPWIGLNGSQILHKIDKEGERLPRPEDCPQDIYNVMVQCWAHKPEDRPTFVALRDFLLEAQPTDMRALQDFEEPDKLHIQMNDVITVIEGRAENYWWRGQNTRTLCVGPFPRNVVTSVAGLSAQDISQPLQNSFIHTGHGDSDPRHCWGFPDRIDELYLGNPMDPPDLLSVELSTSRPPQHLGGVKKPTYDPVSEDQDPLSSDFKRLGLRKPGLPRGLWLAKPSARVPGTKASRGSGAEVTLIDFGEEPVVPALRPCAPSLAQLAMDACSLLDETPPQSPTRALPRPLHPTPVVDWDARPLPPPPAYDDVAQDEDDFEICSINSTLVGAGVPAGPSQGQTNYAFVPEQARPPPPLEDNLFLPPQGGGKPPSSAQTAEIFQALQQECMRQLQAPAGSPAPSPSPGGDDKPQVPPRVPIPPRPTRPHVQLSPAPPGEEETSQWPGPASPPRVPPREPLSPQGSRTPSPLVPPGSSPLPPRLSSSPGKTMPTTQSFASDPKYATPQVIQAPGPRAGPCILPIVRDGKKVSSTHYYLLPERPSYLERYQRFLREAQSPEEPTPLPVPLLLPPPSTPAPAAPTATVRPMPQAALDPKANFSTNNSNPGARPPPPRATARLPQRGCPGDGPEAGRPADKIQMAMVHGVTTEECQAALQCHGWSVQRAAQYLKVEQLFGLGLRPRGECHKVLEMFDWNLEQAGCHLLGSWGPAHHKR
The species entered for a further series is Mus musculus. Put plainly: Inhibition of ACK1/GCK in mouse BA/F3 cells assessed as reduction in NRAS-G12D mutant-mediated cell proliferation after 72 hrs by celltiter-glo assay. Format: cell-based. On the technique in general: Cellular ATP, detected with luciferase, serves as a proxy for viable cell number.
A further series concerns OCI-AML-3. Put plainly: Growth inhibition of human OCI-AML3 cells harboring NRAS-Q61L mutant after 72 hrs by celltiter-glo assay. Format: functional. The conditions noted are these: OCI-AML-3, 72 h.
Series [2] is described as follows: Growth inhibition of parental human U937 cells after 72 hrs by celltiter-glo assay. Format: cell-based, U-937.
Series [3] is described as follows: Metabolic stability in dog liver microsomes assessed as compound remaining at 1 uM after 30 mins. Format: ADME, Canis lupus familiaris, microsome. The conditions noted are these: read-out: Stability. For orientation: Microsomes from liver hold many membrane-bound enzymes, among them those of drug oxidation.
Series [4] in a line: Metabolic stability in rat liver microsomes assessed as compound remaining at 1 uM after 30 mins. Format: ADME, microsome. The conditions noted are these: read-out: Stability.
Series [5] can be described thus: Metabolic stability in mouse liver microsomes assessed as compound remaining at 1 uM after 30 mins. Format: ADME, microsome. The conditions noted are these: read-out: Stability.
The next series addresses CYP2C9 (Homo sapiens, UniProt P11712). Put plainly: Inhibition of CYP2C9 (unknown origin) assessed as activity remaining at 10 uM relative to control. Format: ADME. The conditions noted are these: read-out: Activity.
In a further series the target is CYP3A4 (Homo sapiens, UniProt P08684). In words: Inhibition of CYP3A4 (unknown origin) assessed as activity remaining at 10 uM relative to control. Format: ADME. The conditions noted are these: read-out: Activity.
Series [6] addresses Activated CDC42 kinase 1 (Mus musculus) (UniProt O54967). Put plainly: Inhibition of ACK1 in mouse BA/F3 cells harboring NRAS-G12D mutant assessed as reduction in AKT phosphorylation at S473 at 1 uM after 2 hrs by Western blot analysis. Format: cell-based. Summed up:
(§1)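 Ba/F3-NRAS-G12D or OCI-AML3 cells exposed 2 h to compounds (1 µM, or a dose series in OCI-AML3); phospho-p70S6K1, phospho-AKT S473, phospho-JNK and phospho-p38 assessed by western blot, actin as loading control.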

The target in series [7] is T2, Mitogen-activated protein kinase kinase kinase kinase 2 (Mus musculus) (UniProt Q61161).
T2 sequence (whole entry): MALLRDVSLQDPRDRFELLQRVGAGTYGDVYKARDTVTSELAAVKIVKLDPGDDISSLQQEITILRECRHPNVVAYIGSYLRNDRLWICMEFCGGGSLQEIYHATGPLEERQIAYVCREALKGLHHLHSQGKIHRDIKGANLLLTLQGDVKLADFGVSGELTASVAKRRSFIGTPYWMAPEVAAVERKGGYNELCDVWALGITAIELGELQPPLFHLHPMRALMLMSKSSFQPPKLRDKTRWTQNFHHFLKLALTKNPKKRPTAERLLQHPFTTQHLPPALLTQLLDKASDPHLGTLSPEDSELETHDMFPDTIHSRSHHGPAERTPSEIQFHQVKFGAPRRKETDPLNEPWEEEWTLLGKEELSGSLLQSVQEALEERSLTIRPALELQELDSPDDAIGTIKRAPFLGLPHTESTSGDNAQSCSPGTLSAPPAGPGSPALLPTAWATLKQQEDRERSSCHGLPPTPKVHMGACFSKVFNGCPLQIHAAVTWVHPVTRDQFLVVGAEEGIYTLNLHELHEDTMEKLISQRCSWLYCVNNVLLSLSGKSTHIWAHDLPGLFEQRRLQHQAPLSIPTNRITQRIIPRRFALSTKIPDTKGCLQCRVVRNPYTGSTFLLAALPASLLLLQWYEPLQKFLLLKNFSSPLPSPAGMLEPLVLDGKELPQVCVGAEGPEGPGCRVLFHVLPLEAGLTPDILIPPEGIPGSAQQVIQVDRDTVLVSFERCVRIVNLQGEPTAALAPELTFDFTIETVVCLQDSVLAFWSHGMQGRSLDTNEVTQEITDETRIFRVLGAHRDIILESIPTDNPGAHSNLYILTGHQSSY
Put plainly: Inhibition of GCK in mouse BA/F3 cells harboring NRAS-G12D mutant assessed as reduction in p38 phosphorylation at Thr180/Tyr182 at 1 uM after 2 hrs by Western blot analysis. Format: cell-based. The procedure, abridged: as §1

The target in series [8] is T1, Activated CDC42 kinase 1. Put plainly: Inhibition of ACK1 in human OCI-AML3 cells harboring NRAS Q61L mutant assessed as reduction in P70S6K1 phosphorylation at Thr421/Ser424 at 1 uM after 2 hrs by Western blot analysis. Format: cell-based. The procedure, abridged:
as §1
Target sequence in this assay (Q07912 whole entry, looked up): as the sequence (Q07912 whole entry) above

Series [9] concerns the target T1, Activated CDC42 kinase 1. Put plainly: Inhibition of ACK1 in human OCI-AML3 cells harboring NRAS Q61L mutant assessed as reduction in AKT phosphorylation at S473 at 1 uM after 2 hrs by Western blot analysis. Format: cell-based. Summed up: as §1
Target sequence in this assay (Q07912 whole entry, looked up): as the sequence (Q07912 whole entry) above
Background: A western blot detects proteins with antibodies after separation by electrophoresis.

Series [10] concerns the target T3, Mitogen-activated protein kinase kinase kinase kinase 2 (Homo sapiens) (UniProt Q12851).
T3 sequence (whole entry): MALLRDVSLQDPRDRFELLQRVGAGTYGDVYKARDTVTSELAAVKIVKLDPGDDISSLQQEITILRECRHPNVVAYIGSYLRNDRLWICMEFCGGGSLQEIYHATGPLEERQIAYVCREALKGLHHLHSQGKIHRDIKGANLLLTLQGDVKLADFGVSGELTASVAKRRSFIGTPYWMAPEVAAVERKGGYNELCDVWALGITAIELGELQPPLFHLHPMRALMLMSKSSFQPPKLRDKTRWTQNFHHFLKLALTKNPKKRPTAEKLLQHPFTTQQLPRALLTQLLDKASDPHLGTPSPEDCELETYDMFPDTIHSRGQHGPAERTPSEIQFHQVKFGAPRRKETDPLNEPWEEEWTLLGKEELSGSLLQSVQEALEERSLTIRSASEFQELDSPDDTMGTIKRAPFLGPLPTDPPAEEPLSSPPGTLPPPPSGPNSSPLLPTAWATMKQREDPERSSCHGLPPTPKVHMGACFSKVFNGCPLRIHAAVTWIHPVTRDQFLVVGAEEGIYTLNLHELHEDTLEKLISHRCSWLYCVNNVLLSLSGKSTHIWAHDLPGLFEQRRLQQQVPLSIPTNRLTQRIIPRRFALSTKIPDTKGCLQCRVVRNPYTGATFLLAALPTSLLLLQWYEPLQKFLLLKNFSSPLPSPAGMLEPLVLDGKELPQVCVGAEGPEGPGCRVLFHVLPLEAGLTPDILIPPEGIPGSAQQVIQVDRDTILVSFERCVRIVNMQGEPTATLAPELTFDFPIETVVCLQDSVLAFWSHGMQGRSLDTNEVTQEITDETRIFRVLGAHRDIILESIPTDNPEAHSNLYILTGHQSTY
In words: Inhibition of GCK in human OCI-AML3 cells harboring NRAS Q61L mutant assessed as reduction in JNK phosphorylation at T183/Y185 at 1 uM after 2 hrs by Western blot analysis. Format: cell-based. The procedure, abridged:
as §1

Series [11] has as its target T3, Mitogen-activated protein kinase kinase kinase kinase 2 (Homo sapiens). Put plainly: Inhibition of GCK in human OCI-AML3 cells harboring NRAS Q61L mutant assessed as reduction in p38 phosphorylation at Thr180/Tyr182 at 1 uM after 2 hrs by Western blot analysis. Format: cell-based. Summed up:
as §1

Activity calls are given as the source filed them. No cut-off for these calls is given here.

The IC50 is the concentration that gives 50% inhibition. As a reminder, the GI50 is the concentration at which growth is held to half of that of the control.

Sequence of CYP2C9 (P11712 whole entry): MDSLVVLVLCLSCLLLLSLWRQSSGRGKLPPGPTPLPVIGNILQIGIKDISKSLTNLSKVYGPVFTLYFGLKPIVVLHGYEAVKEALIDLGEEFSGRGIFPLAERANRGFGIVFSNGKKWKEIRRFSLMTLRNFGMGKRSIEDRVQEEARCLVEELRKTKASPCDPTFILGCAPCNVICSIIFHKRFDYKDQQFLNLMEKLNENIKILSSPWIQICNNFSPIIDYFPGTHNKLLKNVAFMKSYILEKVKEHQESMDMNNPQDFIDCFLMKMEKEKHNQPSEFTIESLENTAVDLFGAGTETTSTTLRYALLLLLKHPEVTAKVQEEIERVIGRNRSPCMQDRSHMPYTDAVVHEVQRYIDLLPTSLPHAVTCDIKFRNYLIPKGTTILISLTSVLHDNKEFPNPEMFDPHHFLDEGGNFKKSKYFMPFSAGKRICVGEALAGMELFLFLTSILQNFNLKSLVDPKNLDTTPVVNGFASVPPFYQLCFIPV
Sequence of Activated CDC42 kinase 1 (Mus musculus) (O54967 whole entry): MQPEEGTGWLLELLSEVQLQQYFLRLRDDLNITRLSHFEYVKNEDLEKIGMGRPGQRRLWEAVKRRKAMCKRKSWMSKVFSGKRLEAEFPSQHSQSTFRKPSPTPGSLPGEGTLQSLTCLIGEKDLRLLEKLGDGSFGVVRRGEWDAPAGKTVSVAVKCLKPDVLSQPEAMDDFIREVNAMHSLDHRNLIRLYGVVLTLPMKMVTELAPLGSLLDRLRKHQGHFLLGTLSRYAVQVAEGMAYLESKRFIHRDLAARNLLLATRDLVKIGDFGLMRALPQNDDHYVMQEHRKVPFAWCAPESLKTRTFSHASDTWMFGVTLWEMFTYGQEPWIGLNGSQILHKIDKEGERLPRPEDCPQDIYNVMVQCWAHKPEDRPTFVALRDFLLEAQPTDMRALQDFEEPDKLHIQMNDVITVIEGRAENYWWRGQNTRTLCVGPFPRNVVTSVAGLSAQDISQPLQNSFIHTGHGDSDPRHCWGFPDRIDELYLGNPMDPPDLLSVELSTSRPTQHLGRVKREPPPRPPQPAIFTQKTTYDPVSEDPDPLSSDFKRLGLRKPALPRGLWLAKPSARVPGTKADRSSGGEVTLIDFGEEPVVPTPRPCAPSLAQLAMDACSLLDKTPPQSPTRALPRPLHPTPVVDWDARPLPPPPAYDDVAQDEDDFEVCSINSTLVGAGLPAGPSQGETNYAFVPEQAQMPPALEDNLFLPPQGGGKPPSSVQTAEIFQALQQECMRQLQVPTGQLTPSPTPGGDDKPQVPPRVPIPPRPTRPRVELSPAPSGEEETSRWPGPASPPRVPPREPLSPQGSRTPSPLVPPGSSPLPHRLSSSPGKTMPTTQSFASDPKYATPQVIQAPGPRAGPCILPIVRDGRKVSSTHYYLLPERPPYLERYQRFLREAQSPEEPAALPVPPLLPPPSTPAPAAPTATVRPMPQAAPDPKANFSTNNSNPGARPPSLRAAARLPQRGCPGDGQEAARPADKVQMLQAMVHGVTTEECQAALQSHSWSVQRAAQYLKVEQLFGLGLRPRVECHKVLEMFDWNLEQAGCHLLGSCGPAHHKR
Sequence of CYP3A4 (P08684 whole entry): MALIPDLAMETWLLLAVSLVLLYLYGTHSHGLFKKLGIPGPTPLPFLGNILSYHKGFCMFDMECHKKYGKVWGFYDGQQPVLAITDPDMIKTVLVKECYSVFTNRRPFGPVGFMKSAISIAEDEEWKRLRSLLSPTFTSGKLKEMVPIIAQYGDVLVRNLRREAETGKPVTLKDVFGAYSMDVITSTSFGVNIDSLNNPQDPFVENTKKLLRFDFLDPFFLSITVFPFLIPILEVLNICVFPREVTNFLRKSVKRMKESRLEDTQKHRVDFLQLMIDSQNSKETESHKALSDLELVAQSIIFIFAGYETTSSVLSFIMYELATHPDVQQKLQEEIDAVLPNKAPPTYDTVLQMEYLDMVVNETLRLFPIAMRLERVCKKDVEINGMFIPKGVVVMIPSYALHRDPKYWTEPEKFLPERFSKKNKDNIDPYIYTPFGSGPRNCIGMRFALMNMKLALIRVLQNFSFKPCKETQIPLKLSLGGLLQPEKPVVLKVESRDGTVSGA

Consider `Cc1cc(Nc2ncc3c(n2)N(C)C(=O)N(c2cc(NC(=O)c4cccc(C(F)(F)F)c4)ccc2C)C3)n(C)n1`, for which inhibition on Activated CDC42 kinase 1 [1] was half-maximal at 9 nM (IC50). Besides, the GI50 stood at 129 nM in the series listed under Mus musculus and 208 nM with OCI-AML-3. Further, in series [2], the GI50 at 72 h was determined as 2460 nM. Further, the figures for the remaining at 0.5 h, 1 µM in [3], in [4] and in series [5] were 69.9%, 82.3% and 74.7%, respectively. The activity at 10 µM is 38.3% on CYP2C9 and > 100% at CYP3A4. Besides, the “reduction in AKT S473 phosphorylation (qualitative)” value (“reduction … (qualitative)” below) (in series [6]; on Activated CDC42 kinase 1 [9]) was “Active” throughout. The “reduction in p38 phosphorylation (qualitative call)” value (from here on “reduction in p38 phosphorylation”) in series [7] was “Active”. Also, the inhibition result (at Activated CDC42 kinase 1 [8]; in series [11]) was “Active” in each case. Moreover, the “reduction in JNK phosphorylation (qualitative call)” value (shortened to “reduction in JNK phosphorylation”) in [10] was “Active”.

On Activated CDC42 kinase 1 [1], `CCN1CCN(C(=O)c2ccc(Nc3ncc4c(n3)N(C)C(=O)N(c3cc(NC(=O)c5cccc(C(F)(F)F)c5)ccc3C)C4)cn2)CC1` had an IC50 of 13 nM. In addition, the GI50 came out at 107 nM in the series listed under Mus musculus and 122 nM in the series with OCI-AML-3. Besides, in [2], the 50% growth inhibitory concentration (GI50) at 72 h is 6480 nM. For the same compound, the remaining at 0.5 h, 1 µM in [3] is 23.3%; in series [4] it was 38.3%; in series [5], 24.2%. For the same compound, the activity at 10 µM at CYP2C9 was found to be 29%; on CYP3A4, 94.2%. Further, the “reduction … (qualitative)” value (in series [6]; at Activated CDC42 kinase 1 [9]) was “Active” each time. Further, the “reduction in p38 phosphorylation” value in series [7] is “Active”. The inhibition entry (at Activated CDC42 kinase 1 [8]; in series [11]) was “Active” each time. In series [10], the “reduction in JNK phosphorylation” value is “Active”.

Compound `Cc1ccc(NC(=O)c2cccc(C(F)(F)F)c2)cc1N1Cc2cnc(N)nc2N(C)C1=O` showed an IC50 on Activated CDC42 kinase 1 [1] of 18 nM. Moreover, the GI50 in the series filed under Mus musculus was 223 nM; with OCI-AML-3, 466 nM. Also, in series [2], the GI50 at 72 h came out at 4970 nM. Besides, the remaining at 0.5 h, 1 µM was found to be 67.9% in [3], 81.3% in series [4] and 80% in series [5]. Besides, the activity at 10 µM is 68.1% on CYP2C9 and > 100% on CYP3A4. Further, the “reduction … (qualitative)” value (in series [6]; on Activated CDC42 kinase 1 [9]) was “Active” each time. Further, the “reduction in p38 phosphorylation” value in series [7] is “Active”. The inhibition result (at Activated CDC42 kinase 1 [8]; in series [11]) was “Active” each time. The “reduction in JNK phosphorylation” value in series [10] is “Active”.

For the compound `CC(=O)N1CCN(c2ccc(Nc3ncc4c(n3)N(C)C(=O)N(c3cc(NC(=O)c5cccc(C(F)(F)F)c5)ccc3C)C4)cn2)CC1`, the IC50 against Activated CDC42 kinase 1 [1] amounted to 8 nM. Also, the GI50 in the series filed under Mus musculus turned out to be 59 nM; in the series with OCI-AML-3 it was 179 nM. The GI50 at 72 h in series [2] was 2480 nM. For the same compound, the remaining at 0.5 h, 1 µM in series [3] turned out to be 38%; in [4] it was 75.4%; in [5], 49.1%. For the same compound, the activity at 10 µM on CYP2C9 was 15.6%; on CYP3A4, 88.5%.

The compound `Cc1ccc(Nc2ncc3c(n2)N(C)C(=O)N(c2cc(NC(=O)c4ccc(CN5CCC(N(C)C)C5)c(C(F)(F)F)c4)ccc2C)C3)cn1` (centres undefined) came in with an IC50 against Activated CDC42 kinase 1 [1] of 6 nM. In addition, the GI50 in the series filed under Mus musculus was 23 nM; in the series with OCI-AML-3, 37 nM. Moreover, the GI50 at 72 h in series [2] worked out at 1970 nM. For the same compound, the remaining at 0.5 h, 1 µM in series [3] turned out to be 43.1%; in [4] it was 76.5%; in [5], 58.7%. Moreover, the results for the activity at 10 µM on CYP2C9 and on CYP3A4 were 55.1% and 21.6%, respectively. Further, the “reduction … (qualitative)” value (in series [6]; on Activated CDC42 kinase 1 [9]) was “Active” in each case. In addition, the “reduction in p38 phosphorylation” value in series [7] is “Active”. Moreover, the inhibition result (at Activated CDC42 kinase 1 [8]; in [11]) was “Active” throughout. Besides, the “reduction in JNK phosphorylation” value in series [10] is “Active”.

These data come from ChEMBL document CHEMBL4196175, “First SAR Study for Overriding NRAS Mutant Driven Acute Myeloid Leukemia” (J Med Chem, 2018).
